Reference: ChEMBL document CHEMBL1149303 (J Med Chem, 2004)
Calls of active or inactive are those of the source. No cut-off for these calls is given here.

What was measured:
[1] = biological target: T1, Prostaglandin G/H synthase 2 (Homo sapiens, UniProt P35354); assay type: tissue-based, Blood
T1 sequence (P35354 whole entry): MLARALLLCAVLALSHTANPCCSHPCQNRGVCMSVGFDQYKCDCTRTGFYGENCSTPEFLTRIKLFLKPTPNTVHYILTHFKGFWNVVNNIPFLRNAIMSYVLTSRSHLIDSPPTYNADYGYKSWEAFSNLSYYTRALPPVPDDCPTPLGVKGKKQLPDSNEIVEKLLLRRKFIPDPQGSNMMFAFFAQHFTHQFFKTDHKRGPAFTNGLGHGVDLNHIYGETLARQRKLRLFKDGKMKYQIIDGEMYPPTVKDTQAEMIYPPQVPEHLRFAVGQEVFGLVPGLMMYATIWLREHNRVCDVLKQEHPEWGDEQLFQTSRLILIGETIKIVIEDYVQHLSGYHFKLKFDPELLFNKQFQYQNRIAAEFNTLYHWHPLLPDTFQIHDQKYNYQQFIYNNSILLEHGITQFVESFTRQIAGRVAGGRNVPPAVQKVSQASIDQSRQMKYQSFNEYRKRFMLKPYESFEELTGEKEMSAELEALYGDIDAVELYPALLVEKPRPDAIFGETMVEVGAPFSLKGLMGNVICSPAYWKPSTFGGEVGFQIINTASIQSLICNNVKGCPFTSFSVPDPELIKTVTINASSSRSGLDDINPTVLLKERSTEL

[2] = biological target: Prostaglandin G/H synthase 1 (Homo sapiens, UniProt P23219)
Prostaglandin G/H synthase 1, sequence (P23219 whole entry): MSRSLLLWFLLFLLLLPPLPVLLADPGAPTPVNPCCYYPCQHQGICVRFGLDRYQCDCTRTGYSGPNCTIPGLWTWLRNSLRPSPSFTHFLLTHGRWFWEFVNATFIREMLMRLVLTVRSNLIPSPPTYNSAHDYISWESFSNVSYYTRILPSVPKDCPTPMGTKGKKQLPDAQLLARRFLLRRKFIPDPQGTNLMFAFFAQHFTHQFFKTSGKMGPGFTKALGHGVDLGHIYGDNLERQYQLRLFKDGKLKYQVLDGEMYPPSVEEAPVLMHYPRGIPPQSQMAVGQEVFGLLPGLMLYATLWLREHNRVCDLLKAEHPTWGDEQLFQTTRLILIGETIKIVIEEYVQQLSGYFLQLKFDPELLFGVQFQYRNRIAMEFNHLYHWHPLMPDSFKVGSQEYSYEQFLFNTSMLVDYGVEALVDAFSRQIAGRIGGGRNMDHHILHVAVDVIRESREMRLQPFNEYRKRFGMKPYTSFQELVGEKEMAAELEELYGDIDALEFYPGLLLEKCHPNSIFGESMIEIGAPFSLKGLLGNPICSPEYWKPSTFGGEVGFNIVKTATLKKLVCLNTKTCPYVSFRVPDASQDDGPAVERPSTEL

[3] = organism: Homo sapiens; assay: Selectivity ratio of IC50 for human COX1 to IC50 for human COX2
Procedure, shortened: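 Human whole blood, each compound tested in triplicate at 0.01–100 µmol/L final, vehicle DMSO. COX-1: blood preincubated 15 min at 37 °C, stimulated with calcium ionophore A-23,187 for 15 min, serum TXB2 by EIA. COX-2: heparinized blood preincubated 15 min, then LPS (100 µg/mL final, E. coli B4) for 24 h at 37 °C, plasma PGE2 by EIA. Ratio taken as IC50 COX-1/IC50 COX-2.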

[4] = Dissociation constant, pKa by sulfonamide/sulfonamidate equilibrium; assay type: physicochemical
Procedure, shortened: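 pKa was determined by UV spectrophotometry, to assign each compound's ionic state at pH 7.4.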

[5] = Dissociation constant, pKa by pyridinium/pyridine equilibrium; assay type: physicochemical
Procedure, shortened: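 Ionisation constant measured by UV spectrophotometry.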

[6] = system: Rattus norvegicus; assay: Antiinflammatory activity against carrageenan-induced oedema in Wistar rat paw at 3 mg/kg, ip after 3 hrs relative to control; assay type: functional; conditions: route intraperitoneal
Procedure, shortened: (§1)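 Wistar rats (250 g) got the drug ip from a 10 mg/mL DMSO solution. 1 h later, 0.1 mL of 1% λ-carrageenan was injected into the plantar region of the right paw. After 3 h the rats were euthanized with nembutal (100 mg/kg), and paws were cut at the ankle and weighed. Swelling inhibition is given as % vs the control group (6 rats/group, mean ± SEM).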

[7] = system: Rattus norvegicus; assay: Antiinflammatory activity against carrageenan-induced oedema in Wistar rat paw at 10 mg/kg, ip after 3 hrs relative to control; assay type: functional; conditions: route intraperitoneal
Procedure, shortened: as §1

[8] = system: Rattus norvegicus; assay: Antiinflammatory activity against carrageenan-induced oedema in Wistar rat paw at 30 mg/kg, ip after 3 hrs relative to control; assay type: functional; conditions: route intraperitoneal
Procedure, shortened: as §1

[9] = system: Rattus norvegicus; assay: Lethality in Wistar rat at 30 mg/kg, ip in carrageenan-induced paw oedema model; assay type: functional, organism-based; design: dose 30 mg/kg
Procedure, shortened: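 Wistar rats (250 g) were dosed ip from a 10 mg/mL DMSO solution, 1 h before 0.1 mL of 1% λ-carrageenan in the right hind paw. Deaths were noted over the following 3 h paw-oedema period in groups of six rats.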

Structure (SMILES)	IC50 [1] [nM]	IC50 [2] [nM]	Ratio IC50 [3]	pKa [4]	pKa [5]	inhibition in vivo at 3 mg/kg [6] [%]	inhibition in vivo at 10 mg/kg [7] [%]	inhibition in vivo at 30 mg/kg [8] [%]	Activity [9]
O=S(=O)(Nc1ccncc1Oc1ccccc1Cl)C(F)(F)F	150	270	1.74						
CCCS(=O)(=O)Nc1ccncc1Oc1ccccc1	> 100000	18400							
CS(=O)(=O)Nc1ccncc1Oc1ccc(Cl)cc1Cl	120	620	5.15	< 4	7.81	20.9	15.8	32.7	
O=S(=O)(c1ccccc1)c1cnccc1NS(=O)(=O)C(F)(F)F	> 100000	> 100000		< 1	5.3				
CCS(=O)(=O)Nc1ccncc1Oc1ccc(Cl)cc1	3280	2440	0.75	< 4	7.98				
CS(=O)(=O)Nc1ccncc1Oc1ccccc1Cl	130	1030	7.92			9.47	37.5	62.8	
CS(=O)(=O)Nc1ccc([N+](=O)[O-])cc1Oc1ccccc1 [NIMESULIDE]						23.7	40.2	44.3	
O=S(=O)(Nc1ccncc1Sc1ccccc1)C(F)(F)F	530	410	0.78	< 1	6.54				
CS(=O)(=O)Nc1ccncc1Oc1cccc(Cl)c1	1990	10900	5.45	< 4	7.74	10.9	21		Active
O=S(=O)(Nc1ccncc1Nc1ccccc1)C(F)(F)F	90	180	2.03			22.7	34.5	44	
CS(=O)(=O)Nc1ccncc1Oc1cc(Cl)cc(Cl)c1	> 100000	> 100000				18	18	21.3	
COc1ccc(Oc2cnccc2NS(=O)(=O)C(F)(F)F)cc1	440	260	0.59						

Further lines, with some results ahead:

IC50 [1] [nM]	IC50 [2] [nM]	Ratio IC50 [3]	pKa [4]	pKa [5]	Structure (SMILES)	inhibition in vivo at 3 mg/kg [6] [%]	inhibition in vivo at 10 mg/kg [7] [%]	inhibition in vivo at 30 mg/kg [8] [%]	Activity [9]
> 100000	> 100000				CS(=O)(=O)Nc1ccncc1S(=O)(=O)c1ccccc1				
7600	1410	0.18	< 4	7.86	CS(=O)(=O)Nc1ccncc1Oc1ccc(Br)cc1				
			< 1	6.81	O=S(=O)(Nc1ccncc1Oc1ccccc1)C(F)(F)F	10.9	26	46.4	
2360	1810	0.76			COc1ccc(Oc2cnccc2NS(C)(=O)=O)cc1				
13800	240	0.02			O=S(=O)(Nc1ccncc1Oc1ccc(Br)cc1)C(F)(F)F	5	8.33	36.7	
> 100000	> 100000				O=S(=O)(Nc1ccncc1Oc1cc(Cl)cc(Cl)c1)C(F)(F)F				
9690	2300	0.24			CCCS(=O)(=O)Nc1ccncc1Oc1ccc(Cl)cc1				
> 100000	410		2.98	8.13	CS(=O)(=O)Nc1ccncc1Oc1ccccc1				Active
14100	5340	0.38			CCS(=O)(=O)Nc1ccncc1Oc1ccccc1				
1190	3620	3.05			CS(=O)(=O)Nc1ccncc1Sc1ccccc1	7.44	40.7		Active
1870	1450	0.77	< 4	7.97	CS(=O)(=O)Nc1ccncc1Oc1ccc(Cl)cc1	28.7	35.1		Active
1530	360	0.24	< 1	6.71	O=S(=O)(Nc1ccncc1Oc1ccc(Cl)cc1)C(F)(F)F				
47600	4630	0.097			CN(c1ccccc1)c1cnccc1NS(=O)(=O)C(F)(F)F				
> 100000	25600		< 1	5.69	O=S(=O)(Nc1ccncc1[S+]([O-])c1ccccc1)C(F)(F)F (stereo not drawn)				
2550	1370	0.54			O=S(=O)(Nc1ccncc1Oc1ccc(Cl)cc1Cl)C(F)(F)F				
> 100000	2270				O=S(=O)(Nc1ccncc1Oc1cccc(Cl)c1)C(F)(F)F				
